Test results taken from ChEMBL document CHEMBL4699436, “Scaffold diversity for enhanced activity of glycosylated inhibitors of fungal adhesion” (RSC Med Chem, 2020).

Experiments:
Candida albicans [1] = assay: Anti-adherence activity against Candida albicans serotype B assessed as displacement of adhered yeast cells on BECs at 13.8 mM incubated for 90 mins after preincubation of yeast cells with BECs by crystal violet staning based microscopic method relative to PBS control after second filtration; type: functional, organism-based
How it was run: (§1)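 C. albicans MEN (serotype B, corneal clinical isolate) was grown overnight to stationary phase in YEPD at 30 °C and 200 rpm, washed, and resuspended in PBS at 1 × 10^8 cells per mL. Buccal epithelial cells were scraped from healthy volunteers, washed, and held at 5 × 10^5 per mL. Yeast and BECs (50:1) were co-incubated first. The BECs with adherent yeast were collected on a 30 μm polycarbonate membrane, then re-incubated with compound for 90 min. Yeast on 200 BECs were counted after crystal violet staining. Control 1 was PBS. Control 2 was the PBS-treated count after the second filtration, to account for physical detachment. Three independent occasions; mean ± SEM.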

Candida albicans [2] = assay: (§2) Anti-adherence activity against Candida albicans serotype B assessed as reduction in fungal adhesion to human BECs at 13.8 mM preincubated with yeast cells for 90 mins followed by twice washout with PBS followed by BECs addition by crystal violet staning based microscopic method relative to control; type: functional; settings: 1.5 h
How it was run: (§3)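 Pre-treatment (exclusion) format. Stationary-phase C. albicans MEN in PBS were incubated with compound for 90 min, washed twice with PBS, and resuspended in 1 mL PBS. They were then mixed 50:1 with volunteer BECs for 90 min at 30 °C and 200 rpm. After 30 μm membrane filtration and crystal violet staining, yeast attached to 200 BECs were counted. PBS control. Three independent occasions; mean ± SEM.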

Candida albicans [3] = assay: Anti-adherence activity against Candida albicans serotype B assessed as reduction in yeast adhesion to human BECs at 13.8 mM preincubated for 90 mins with BECs followed by twice washout with PBS followed by yeast cells addition by crystal violet staning based microscopic method relative to control; type: functional; settings: 1.5 h
How it was run: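 Reverse exclusion format. Buccal epithelial cells were pre-treated with compound at 13.8 mM before exposure to the yeast (C. albicans MEN, stationary phase, in PBS). Adherence was measured by membrane filtration, crystal violet staining, and microscopic counting of yeast on 200 BECs. Three independent occasions; mean ± SEM.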

Candida albicans [4] = assay: Anti-adherence activity against Candida albicans serotype B assessed as fungal adhesion to human BECs at 13.8 mM co- incubated for 90 mins with yeast cells and BECs by crystal violet staning based microscopic method relative to control; type: functional; settings: 1.5 h
How it was run: (§4)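 Yeast (C. albicans MEN, stationary phase, washed, 1 × 10^8 per mL in PBS) were co-incubated with volunteer BECs at 50:1, with compound present, in 2 mL at 30 °C and 200 rpm for 90 min. Unattached yeast were removed on a 30 μm membrane with two PBS washes. Cells were heat-fixed and stained with crystal violet, and adherent yeast on 200 BECs were counted microscopically. PBS control. Three independent occasions; mean ± SEM.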

[5] = Toxicity against Candid albicans serotype B assessed as reduction in fungal growth at 0.0133 to 3.4 mM; settings: candida albicans, 3400 µM; dose 0.0133-3.4 mM
Candida albicans [6] = assay: Anti-adherence activity against Candida albicans serotype B assessed as displacement of adhered yeast cells on BECs at 13.8 mM incubated for 90 mins after preincubation of yeast cells with BECs by crystal violet staning based microscopic method relative to PBS control; type: functional, organism-based; how it was run: as §1
Candida albicans [7] = assay: Anti-adherence activity against Candida albicans serotype B assessed as displacement of adhered yeast cells on human BECs at 138 uM incubated for 90 mins after preincubation of yeast cells with BECs by crystal violet staning based microscopic method relative to PBS control; type: functional, organism-based; how it was run: as §1
Candida albicans [8] = assay: Anti-adherence activity against Candida albicans serotype B assessed as fungal adhesion to human BECs at 138 uM co-incubated for 90 mins with yeast cells and BECs by crystal violet staning based microscopic method relative to control; type: functional; settings: 1.5 h; how it was run: as §4
Candida albicans [9] = assay: Anti-adherence activity against Candida albicans serotype B assessed as displacement of adhered yeast cells on BECs at 138 uM incubated for 90 mins after preincubation of yeast cells with BECs by crystal violet staning based microscopic method relative to PBS control after second filtration; type: functional, organism-based; how it was run: as §1
Candida albicans [10] = assay: Anti-adherence activity against Candida albicans serotype B assessed as fungal adhesion to human BECs at 1.38 mM co-incubated for 90 mins with yeast cells and BECs by crystal violet staning based microscopic method relative to control; type: functional; settings: 1.5 h; how it was run: as §4
Candida albicans [11] = assay: as §2, with “0.138 to 1.38” for “13.8”; type: functional; settings: dose mM 0.138-1.38, 1.5 h; how it was run: as §3

O=c1c(NCc2cn(CCO[C@@H]3O[C@H](CO)[C@H](O)[C@H](O)[C@H]3O)nn2)c(NCc2cn(CCO[C@@H]3O[C@H](CO)[C@H](O)[C@H](O)[C@H]3O)nn2)c1=O
inhibition (Candida albicans [1]): 21%
inhibition at 13800 µM (Candida albicans [2]): 33%
inhibition at 13800 µM (Candida albicans [3]): 19%
Fungal adhesion relative to control (Candida albicans [4]): 69%
Activity [5]: Non-Toxic
inhibition (Candida albicans [6]): 35%

CCC(=O)Nc1cc(C(=O)NCc2cn([C@@H]3O[C@H](CO)[C@H](O)[C@H](O)[C@H]3O)nn2)cc(C(=O)NCc2cn([C@@H]3O[C@H](CO)[C@H](O)[C@H](O)[C@H]3O)nn2)c1
inhibition (Candida albicans [1]): 31%
inhibition at 13800 µM (Candida albicans [2]): 42%
inhibition at 13800 µM (Candida albicans [3]): 22%
inhibition (Candida albicans [7]): 56%
Activity (Candida albicans [8]): 65%
inhibition (Candida albicans [9]): 36%
Fungal adhesion relative to control (Candida albicans [4]): 59%
Activity [5]: Non-Toxic
Activity (Candida albicans [10]): 74%
inhibition (Candida albicans [6]): 42%

O=c1c(NCc2cn([C@@H]3O[C@H](CO)[C@H](O[C@@H]4O[C@H](CO)[C@H](O)[C@H](O)[C@H]4O)[C@H](O)[C@H]3O)nn2)c(NCc2cn([C@@H]3O[C@H](CO)[C@H](O[C@@H]4O[C@H](CO)[C@H](O)[C@H](O)[C@H]4O)[C@H](O)[C@H]3O)nn2)c1=O
inhibition (Candida albicans [1]): 25%
inhibition at 13800 µM (Candida albicans [2]): 34%
inhibition at 13800 µM (Candida albicans [3]): 15%
Fungal adhesion relative to control (Candida albicans [4]): 64%
inhibition (Candida albicans [6]): 39%

O=C(NCc1cn([C@@H]2O[C@H](CO)[C@H](O)[C@H](O)[C@H]2O)nn1)[C@@H]1[C@H](C(=O)NCc2cn([C@@H]3O[C@H](CO)[C@H](O)[C@H](O)[C@H]3O)nn2)[C@@H]2C=C[C@H]1C2
inhibition (Candida albicans [1]): 34%
inhibition at 13800 µM (Candida albicans [2]): 65%
Fungal adhesion relative to control (Candida albicans [4]): 61%
Activity [5]: Non-Toxic
inhibition (Candida albicans [6]): 45%

O=c1c(NCc2cn([C@@H]3O[C@H](CO)[C@H](O)[C@H](O)[C@H]3O)nn2)c(NCc2cn([C@@H]3O[C@H](CO)[C@H](O)[C@H](O)[C@H]3O)nn2)c1=O
inhibition at 13800 µM (Candida albicans [2]): 27%
inhibition at 13800 µM (Candida albicans [3]): 12%
Fungal adhesion relative to control (Candida albicans [4]): 83%
Activity [5]: Non-Toxic

O=C(NCc1cn([C@@H]2O[C@H](CO)[C@H](O)[C@H](O)[C@H]2O)nn1)c1ccc(C(=O)NCc2cn([C@@H]3O[C@H](CO)[C@H](O)[C@H](O)[C@H]3O)nn2)cc1
inhibition at 13800 µM (Candida albicans [2]): 33.5%
inhibition (Candida albicans [7]): 63%
Activity (Candida albicans [8]): 56%
inhibition (Candida albicans [9]): 48%
Fungal adhesion relative to control (Candida albicans [4]): 38%
Activity [5]: Non-Toxic
inhibition (INH) (Candida albicans [11]): <=61%
Activity (Candida albicans [10]): 74%

O=C1[C@@H]2[C@H](C(=O)N1Cc1cn([C@@H]3O[C@H](CO)[C@H](O)[C@H](O)[C@H]3O)nn1)[C@@H]1C=C[C@H]2C1
inhibition (Candida albicans [1]): 7%
inhibition at 13800 µM (Candida albicans [2]): 43%
Fungal adhesion relative to control (Candida albicans [4]): 83%
inhibition (Candida albicans [6]): 23%

O=C(NCc1cn([C@@H]2O[C@H](CO)[C@H](O)[C@H](O)[C@H]2O)nn1)[C@H]1[C@H](C(=O)NCc2cn([C@@H]3O[C@H](CO)[C@H](O)[C@H](O)[C@H]3O)nn2)[C@H]2C=C[C@@H]1C2
inhibition (Candida albicans [1]): 7%
inhibition at 13800 µM (Candida albicans [2]): 46%
Fungal adhesion relative to control (Candida albicans [4]): 62%
inhibition (Candida albicans [6]): 23%
